ChEMBL document CHEMBL1132255, “Structure-activity relationships for 5-substituted 1-phenylbenzimidazoles as selective inhibitors of the platelet-derived growth factor receptor” (J Med Chem, 1999)

Assays:
[1] = biological target: Fibroblast growth factor receptor 1 (Homo sapiens, UniProt P11362); assay: Inhibition of [32P]ATP incorporated (phosphorylation) into glutamate-tyrosine copolymer substrate by human fibroblast growth factor receptor 1
Procedure, shortened: (§1)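 Enzymes were intracellular tyrosine kinase domain fragments (human FGFR-1 […], mouse PDGFR-β […]), 60–75 ng per reaction, in 25 mM HEPES pH 7.4 with 150 mM NaCl, 10 mM MnCl₂, 0.2 mM sodium orthovanadate, Glu-Tyr (4:1) random copolymer substrate and varied inhibitor. Reactions were started with [³²P]ATP (0.4 μCi), run 10 min at 25 °C and stopped with 15% TCA. IC50 was taken as the concentration reducing ³²P incorporation into the copolymer.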

[2] = biological target: Platelet-derived growth factor receptor beta (Mus musculus, UniProt P05622); assay: Inhibition of [32P]ATP incorporated (phosphorylation) into glutamate-tyrosine copolymer substrate by mouse platelet-derived growth factor receptor beta; procedure, shortened: as §1
Platelet-derived growth factor receptor beta, sequence (P05622 whole entry): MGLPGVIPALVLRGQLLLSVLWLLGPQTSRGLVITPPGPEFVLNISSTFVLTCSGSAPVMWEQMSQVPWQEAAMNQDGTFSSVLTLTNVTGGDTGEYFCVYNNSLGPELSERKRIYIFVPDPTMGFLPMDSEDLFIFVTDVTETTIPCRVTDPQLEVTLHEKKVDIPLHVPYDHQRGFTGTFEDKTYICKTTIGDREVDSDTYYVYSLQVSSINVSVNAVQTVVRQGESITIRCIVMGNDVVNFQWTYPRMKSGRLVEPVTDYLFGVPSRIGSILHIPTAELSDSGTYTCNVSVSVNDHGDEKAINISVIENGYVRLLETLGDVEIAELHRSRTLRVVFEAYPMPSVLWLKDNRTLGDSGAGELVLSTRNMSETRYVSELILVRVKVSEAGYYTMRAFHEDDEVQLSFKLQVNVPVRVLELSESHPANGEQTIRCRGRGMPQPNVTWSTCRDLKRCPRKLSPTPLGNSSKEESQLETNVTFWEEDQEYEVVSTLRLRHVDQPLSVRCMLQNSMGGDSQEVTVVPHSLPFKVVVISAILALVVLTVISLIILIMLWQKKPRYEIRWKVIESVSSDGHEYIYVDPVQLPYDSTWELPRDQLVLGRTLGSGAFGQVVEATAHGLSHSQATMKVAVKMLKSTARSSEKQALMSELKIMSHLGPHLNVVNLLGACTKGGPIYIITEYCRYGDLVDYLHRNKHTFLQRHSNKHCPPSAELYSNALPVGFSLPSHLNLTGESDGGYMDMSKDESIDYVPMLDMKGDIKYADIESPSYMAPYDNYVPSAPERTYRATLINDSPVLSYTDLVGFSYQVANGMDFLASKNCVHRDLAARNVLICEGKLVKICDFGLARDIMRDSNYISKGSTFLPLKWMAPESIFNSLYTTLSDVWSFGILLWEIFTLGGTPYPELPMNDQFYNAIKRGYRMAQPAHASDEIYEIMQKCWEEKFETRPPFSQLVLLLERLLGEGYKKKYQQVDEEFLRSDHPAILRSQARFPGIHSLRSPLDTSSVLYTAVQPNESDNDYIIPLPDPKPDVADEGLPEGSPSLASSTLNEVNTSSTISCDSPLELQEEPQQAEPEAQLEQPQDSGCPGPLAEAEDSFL

[3] = biological target: T1, Platelet-derived growth factor receptor (PDGFr) (Rattus norvegicus, UniProt P20786+Q05030); assay: Inhibition of Platelet-derived growth factor receptor beta autophosphorylation in Rat aorta vascular smooth muscle cells(RAVSMC)
[4] = biological target: T1, Platelet-derived growth factor receptor (PDGFr); assay: Inhibition of Platelet-derived growth factor receptor beta autophosphorylation in Rat aorta vascular smooth muscle cells(RAVSMC).

Fibroblast growth factor receptor 1, sequence (P11362 whole entry, the tested form may be a part): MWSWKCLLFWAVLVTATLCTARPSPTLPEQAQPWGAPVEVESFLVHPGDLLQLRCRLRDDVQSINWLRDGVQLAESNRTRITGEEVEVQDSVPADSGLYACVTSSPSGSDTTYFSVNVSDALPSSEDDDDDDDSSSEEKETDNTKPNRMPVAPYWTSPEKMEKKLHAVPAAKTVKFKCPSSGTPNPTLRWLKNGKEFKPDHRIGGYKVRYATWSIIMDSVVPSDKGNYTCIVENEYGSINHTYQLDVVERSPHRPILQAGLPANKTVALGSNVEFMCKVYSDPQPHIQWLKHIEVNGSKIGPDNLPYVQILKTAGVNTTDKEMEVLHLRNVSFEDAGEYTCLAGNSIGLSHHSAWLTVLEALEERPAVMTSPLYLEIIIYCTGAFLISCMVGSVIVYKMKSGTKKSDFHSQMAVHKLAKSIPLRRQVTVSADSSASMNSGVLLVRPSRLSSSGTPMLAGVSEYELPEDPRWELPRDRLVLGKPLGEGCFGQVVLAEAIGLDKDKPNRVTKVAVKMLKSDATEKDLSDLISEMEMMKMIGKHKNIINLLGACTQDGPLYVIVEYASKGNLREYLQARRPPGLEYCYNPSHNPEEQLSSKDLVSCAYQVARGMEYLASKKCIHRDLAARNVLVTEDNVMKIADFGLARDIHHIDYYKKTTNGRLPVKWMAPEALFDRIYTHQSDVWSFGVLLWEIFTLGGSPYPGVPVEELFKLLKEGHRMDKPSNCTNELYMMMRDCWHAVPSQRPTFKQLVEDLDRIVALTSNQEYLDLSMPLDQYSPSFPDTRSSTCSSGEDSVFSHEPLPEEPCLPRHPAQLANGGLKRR

IC50 [1] [nM] | IC50 [2] [nM] | IC50 [3] [nM] | IC50 [4] [nM] | Structure (SMILES)
25000 | 1000 |  |  | COc1cc2ncn(-c3ccccc3)c2cc1C=O
 | 730 | 790 |  | c1ccc(-n2cnc3cc(OCCN4CCOCC4)ccc32)cc1
24000 | > 50000 |  |  | c1ccc(-n2cnc3cc(SCCCN4CCOCC4)ccc32)cc1
 | 610 |  |  | C=CCOc1ccc2c(c1)ncn2-c1ccccc1
26000 | 240 |  |  | CCOc1ccc2c(c1)ncn2-c1ccccc1
6800 | 160 |  |  | CN(C)CCCCOc1ccc2c(c1)ncn2-c1ccccc1
 | 650 |  |  | NCCOc1ccc2c(c1)ncn2-c1ccccc1
 | 310 |  |  | OCC(O)COc1ccc2c(c1)ncn2-c1ccccc1 (stereo not drawn)
 | 870 |  |  | COC(=O)c1cc2c(cc1OC)ncn2-c1ccccc1
11000 | 370 |  |  | COc1cc2ncn(-c3ccccc3)c2cc1CO
 | 280 |  | 1360 | COc1ccc2c(c1)ncn2-c1ccc(N)cc1
18000 | 320 |  |  | c1ccc(-n2cnc3cc(OCC4CO4)ccc32)cc1 (stereo not drawn)
 | 450 |  |  | OCCCCOc1ccc2c(c1)ncn2-c1ccccc1
 | 150 |  |  | CN(C)CCCOc1ccc2c(c1)ncn2-c1ccccc1
> 50000 | > 50000 |  |  | COc1c(O)ccc2c1ncn2-c1ccccc1
> 50000 | > 50000 |  |  | Oc1ccc2c(ncn2-c2ccccc2)c1Br
> 50000 |  |  |  | COc1ccc2c(ncn2-c2ccccc2)c1O
> 50000 | > 50000 |  |  | COc1ccc2c(ncn2-c2ccccc2)c1OC
 | 170 |  |  | c1ccc(-n2cnc3cc(OCCCN4CCOCC4)ccc32)cc1
> 50000 | > 50000 |  |  | C=CCOc1ccc2c(ncn2-c2ccccc2)c1Br
 | 14000 |  |  | Oc1cccc2c1ncn2-c1ccccc1
 | 250 |  |  | CCCOc1ccc2c(c1)ncn2-c1ccccc1
> 50000 | > 50000 |  |  | C=CCc1c(O)ccc2c1ncn2-c1ccccc1
27000 | 740 |  |  | CSc1ccc2c(c1)ncn2-c1ccccc1
